Experimental findings from ChEMBL document CHEMBL4402547, “Synthesis and Pharmacological Characterization of Conformationally Restricted Retigabine Analogues as Novel Neuronal Kv7 Channel Activators” (J Med Chem, 2020) are described below.

Series [1] is described as follows: Hydrophobicity of compound assessed as self aggregating property by measuring decrease in ratio between fluorescence intensity peaks at 372 nm to 383 nm at 0.7 to 100 uM by pyrene based fluorescence spectroscopic method. In kind it is physicochemical. In outline: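 DMSO stocks diluted in 0.9% NaCl to 0.7–100 μM, residual DMSO <0.1%. Pyrene used as probe, excited at 334 nm; emission recorded 200–700 nm, ten scans summed, at 25°C. Ratio of peak I (372 nm) to peak III (383 nm) intensity plotted against concentration.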

Series [2] concerns Potassium voltage-gated channel subfamily KQT member 2 (Homo sapiens), O43526 [W236L]. Kind of series: Activation of human Kv7.2 W236L mutant expressed in CHO cells assessed as channel current amplitude at 10 uM measured at holding potential of -40 mV by whole cell patch clamp electrophysiology assay. In kind it is cell-based. Summed up: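 CHO cells transiently co-transfected (Lipofectamine 2000, 4 μg total cDNA, EGFP marker) with human channel cDNA in pcDNA3.1, recorded 24 h later. Whole-cell patch clamp at 20–22°C, 3–5 MΩ pipettes, perfused extracellular solution pH 7.4. Held at −80 mV; 3-s ramps −80 to +20 mV ± 10 μM drug. Current at −40 mV with vs without drug expressed as ratio; ≥3 cells from ≥2 transfections, mean ± SEM.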
Chain of Potassium voltage-gated channel subfamily KQT member 2 (Homo sapiens), O43526 [W236L] (O43526 whole entry W236L, the tested form may be a part): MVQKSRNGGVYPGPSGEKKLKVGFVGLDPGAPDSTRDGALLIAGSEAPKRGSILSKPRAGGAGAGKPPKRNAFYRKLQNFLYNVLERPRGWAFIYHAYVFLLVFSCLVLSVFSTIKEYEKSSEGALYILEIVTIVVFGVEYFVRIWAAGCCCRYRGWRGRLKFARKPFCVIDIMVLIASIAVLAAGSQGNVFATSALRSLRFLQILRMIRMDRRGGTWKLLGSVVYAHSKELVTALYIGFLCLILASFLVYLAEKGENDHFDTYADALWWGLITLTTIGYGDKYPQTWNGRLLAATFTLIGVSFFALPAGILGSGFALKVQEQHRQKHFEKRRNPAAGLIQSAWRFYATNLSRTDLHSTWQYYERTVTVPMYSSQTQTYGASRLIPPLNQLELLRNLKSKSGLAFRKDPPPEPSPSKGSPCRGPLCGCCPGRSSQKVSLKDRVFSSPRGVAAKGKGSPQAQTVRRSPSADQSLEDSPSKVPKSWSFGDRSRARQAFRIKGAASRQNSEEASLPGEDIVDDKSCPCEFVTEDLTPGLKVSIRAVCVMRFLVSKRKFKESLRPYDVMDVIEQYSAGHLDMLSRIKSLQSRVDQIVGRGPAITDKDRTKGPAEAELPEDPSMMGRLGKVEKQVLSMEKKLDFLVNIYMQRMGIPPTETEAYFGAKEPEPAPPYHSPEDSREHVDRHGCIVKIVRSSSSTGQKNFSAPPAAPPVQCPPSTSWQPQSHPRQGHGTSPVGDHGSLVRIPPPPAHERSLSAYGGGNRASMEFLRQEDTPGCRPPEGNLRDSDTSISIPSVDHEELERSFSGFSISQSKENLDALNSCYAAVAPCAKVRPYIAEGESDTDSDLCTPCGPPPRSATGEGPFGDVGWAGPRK
For orientation: The patch-clamp technique gives a direct electrical read-out from membranes.

Series [3] concerns the target T1, Potassium voltage-gated channel subfamily KQT member 3 (Homo sapiens) (UniProt O43525).
T1 sequence (whole entry): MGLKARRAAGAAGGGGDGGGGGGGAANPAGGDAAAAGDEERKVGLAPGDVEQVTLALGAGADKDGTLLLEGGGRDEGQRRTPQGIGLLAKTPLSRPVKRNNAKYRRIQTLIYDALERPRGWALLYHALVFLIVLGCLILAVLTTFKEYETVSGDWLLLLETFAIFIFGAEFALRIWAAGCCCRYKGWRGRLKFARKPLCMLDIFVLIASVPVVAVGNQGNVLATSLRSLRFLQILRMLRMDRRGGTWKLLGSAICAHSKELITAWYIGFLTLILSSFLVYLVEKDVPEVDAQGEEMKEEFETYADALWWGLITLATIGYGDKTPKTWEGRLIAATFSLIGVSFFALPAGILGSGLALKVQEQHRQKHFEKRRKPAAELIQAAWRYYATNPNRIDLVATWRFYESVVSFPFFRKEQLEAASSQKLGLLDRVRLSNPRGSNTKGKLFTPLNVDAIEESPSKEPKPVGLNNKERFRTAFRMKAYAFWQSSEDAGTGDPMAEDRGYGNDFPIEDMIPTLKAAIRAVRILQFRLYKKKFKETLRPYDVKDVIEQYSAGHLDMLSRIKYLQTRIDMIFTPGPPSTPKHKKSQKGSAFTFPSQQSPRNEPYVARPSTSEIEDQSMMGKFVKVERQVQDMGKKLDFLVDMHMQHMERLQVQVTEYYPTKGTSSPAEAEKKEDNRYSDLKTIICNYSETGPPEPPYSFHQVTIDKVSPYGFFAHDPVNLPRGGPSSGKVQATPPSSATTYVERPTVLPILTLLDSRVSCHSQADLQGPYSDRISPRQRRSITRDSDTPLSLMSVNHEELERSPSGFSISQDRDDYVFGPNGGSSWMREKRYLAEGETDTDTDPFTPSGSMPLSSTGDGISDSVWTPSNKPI
Kind of series: Activation of human Kv7.3 expressed in CHO cells assessed as delta V at 30 uM by whole cell patch clamp electrophysiology assay. The format is cell-based.

In series [4] the target is T2, Potassium voltage-gated channel subfamily KQT member 4 (Homo sapiens, UniProt P56696).
T2 sequence (P56696 whole entry): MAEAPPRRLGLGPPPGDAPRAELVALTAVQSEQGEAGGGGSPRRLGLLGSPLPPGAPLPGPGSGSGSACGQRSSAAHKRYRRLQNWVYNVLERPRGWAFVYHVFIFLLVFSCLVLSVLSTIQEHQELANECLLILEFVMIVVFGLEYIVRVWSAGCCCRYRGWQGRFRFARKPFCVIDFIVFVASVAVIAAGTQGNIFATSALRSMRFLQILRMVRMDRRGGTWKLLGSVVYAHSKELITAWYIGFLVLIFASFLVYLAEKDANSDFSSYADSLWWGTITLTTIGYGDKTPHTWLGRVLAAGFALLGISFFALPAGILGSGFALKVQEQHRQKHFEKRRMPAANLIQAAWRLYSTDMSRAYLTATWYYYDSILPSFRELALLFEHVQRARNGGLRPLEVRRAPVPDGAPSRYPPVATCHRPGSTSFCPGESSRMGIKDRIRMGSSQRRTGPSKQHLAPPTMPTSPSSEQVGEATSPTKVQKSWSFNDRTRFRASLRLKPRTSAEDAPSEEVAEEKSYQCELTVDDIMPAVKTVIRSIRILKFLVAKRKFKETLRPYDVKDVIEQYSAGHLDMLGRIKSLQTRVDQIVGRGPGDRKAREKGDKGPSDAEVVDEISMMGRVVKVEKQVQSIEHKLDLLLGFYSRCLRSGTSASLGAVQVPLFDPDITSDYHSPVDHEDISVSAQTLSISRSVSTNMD
Nature of the series: Activation of human Kv7.4 expressed in CHO cells assessed as delta V at 10 uM by whole cell patch clamp electrophysiology assay. The format is cell-based.

Series [5] has as its target T3, Potassium voltage-gated channel subfamily KQT member 5 (Homo sapiens, UniProt Q9NR82). Kind of series: Activation of human Kv7.5 expressed in CHO cells assessed as delta V at 10 uM by whole cell patch clamp electrophysiology assay. The format is cell-based.
The target in series [6] is T3, Potassium voltage-gated channel subfamily KQT member 5. Kind of series: Activation of human Kv7.5 expressed in CHO cells assessed as increase in channel current amplitude by whole cell patch clamp electrophysiology assay. The format is cell-based.
A short description of series [7]: Photostability of compound in pH 7.4 buffer assessed as compound degradation at 100 ug/ml incubated for 6 hrs under natural solar light-irradiation by HPLC analysis relative to control. Summed up: (§1)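 DMSO solutions diluted in pH 7.4 buffer, held in 1 cm quartz cells and exposed to natural daylight. Light-shielded controls kept at 37°C in foil. Aliquots drawn at set intervals and parent compound loss measured by UHPLC: C18 column, 0.1% TFA water/acetonitrile gradient, 45°C, detection at 254 nm.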

Series [8] in a line: Photostability of compound in pH 7.4 buffer assessed as compound degradation at 100 ug/ml incubated for 2 hrs under natural solar light-irradiation by HPLC analysis relative to control. In outline: as §1

The EC50 is the concentration at which the effect is half-maximal.

The source made the active and inactive calls. No cut-off for these calls is given here.

T3 sequence (Q9NR82 whole entry): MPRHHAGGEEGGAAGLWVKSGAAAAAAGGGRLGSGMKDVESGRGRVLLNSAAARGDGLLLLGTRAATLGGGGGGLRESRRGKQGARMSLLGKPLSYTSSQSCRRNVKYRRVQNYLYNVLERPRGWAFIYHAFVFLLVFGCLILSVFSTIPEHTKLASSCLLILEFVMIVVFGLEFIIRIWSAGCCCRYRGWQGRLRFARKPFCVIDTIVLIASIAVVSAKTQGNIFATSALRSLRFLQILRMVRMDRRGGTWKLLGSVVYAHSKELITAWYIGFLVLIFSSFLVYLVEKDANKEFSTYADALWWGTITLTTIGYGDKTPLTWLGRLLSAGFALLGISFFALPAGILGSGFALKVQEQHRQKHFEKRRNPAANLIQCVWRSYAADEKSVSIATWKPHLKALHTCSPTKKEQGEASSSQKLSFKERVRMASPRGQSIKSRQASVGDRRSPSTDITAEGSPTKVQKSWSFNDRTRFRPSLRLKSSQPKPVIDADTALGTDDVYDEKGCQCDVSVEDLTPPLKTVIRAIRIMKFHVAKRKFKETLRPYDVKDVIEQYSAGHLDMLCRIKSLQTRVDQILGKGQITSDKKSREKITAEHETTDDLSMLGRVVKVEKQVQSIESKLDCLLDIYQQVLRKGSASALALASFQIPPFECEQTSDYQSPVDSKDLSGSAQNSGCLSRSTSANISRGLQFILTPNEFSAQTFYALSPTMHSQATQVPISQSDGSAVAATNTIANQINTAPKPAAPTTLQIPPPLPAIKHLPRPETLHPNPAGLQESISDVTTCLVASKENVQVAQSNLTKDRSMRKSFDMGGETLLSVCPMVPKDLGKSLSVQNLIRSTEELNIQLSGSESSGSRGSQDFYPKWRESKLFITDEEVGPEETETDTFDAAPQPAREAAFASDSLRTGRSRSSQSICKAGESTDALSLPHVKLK

For `CCCCCCC(=O)Nc1ccc2c(ccn2Cc2ccc(C(F)(F)F)cc2)c1`, the Activity result in series [1] is “Active”; in series [3], -26.2 mV; in series [4], -32.85 mV; in series [5] it was -25.6 mV. In addition, in series [2], the outcome was inactive. In addition, the EC50 in series [6] came out at 1070 nM. Besides, the Drug degradation in series [7] was determined as 9.15%; in series [8], 1.36%.
`CCOC(=O)Nc1ccc(NCc2ccc(F)cc2)cc1N` [EZOGABINE]: the Activity entry is “Not Active” in series [1], -39.9 mV in series [3], -15.19 mV in series [4] and -21.95 mV in series [5]. Besides, in series [2], the outcome was inactive. Besides, the EC50 in series [6] amounted to 800 nM. Further, the Drug degradation in series [7] was 43.5 to 47.3%; in series [8], 9.65%.
Take `CC(C)(C)CC(=O)Nc1ccc2c(ccn2Cc2ccc(C(F)(F)F)cc2)c1`: the Activity result in series [1] is “Active”; in series [3], -21.4 mV; in series [4], -24.43 mV; in series [5], -19.7 mV. The outcome in series [2] was inactive. In series [6], the EC50 was determined as 350 nM. Further, the Drug degradation in series [7] amounted to 8.45%; in series [8], 0.96%.
